The values that follow come from ChEMBL document CHEMBL1949525, “Boranophosphate isoster controls P2Y-receptor subtype selectivity and metabolic stability of dinucleoside polyphosphate analogues” (J Med Chem, 2012).

A short description of data set [1]: Stability of the compound assessed as human e-NPP1-mediated hydrolysis at pH 8.5 after 20 mins by HPLC analysis. Format: ADME. The conditions noted are these: buffer, pH 8.5, 20 min; for Drug degradation: 20 min. In short, it runs like this:
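Human NPP1 preparation preincubated 3 min at 37 °C in 1 mM CaCl2, 200 mM NaCl, 10 mM KCl, 100 mM Tris, pH 8.5. Started with 0.2 mM dinucleotide solution (added volume) and stopped after 20 min in ice-cold perchloric acid. Neutralised with KOH, then NMP formation followed by HPLC. Percent substrate hydrolysed is the mean of two experiments run in triplicate.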

The target in data set [2] is P2Y purinoceptor 1 (Meleagris gallopavo, UniProt P49652). The data set is described as follows: Agonist activity at turkey P2Y purinoceptor 1 expressed in human 1321N1 cells assessed as increase in intracellular calcium concentration by spectrofluorimetry. Format: functional, cell-based. A general note: A change in cytosolic calcium serves as a functional read-out for many receptors and channels.

For data set [3], the target named is P2Y purinoceptor 6 (Rattus norvegicus, UniProt Q63371). Kind of data set: Agonist activity at rat P2Y purinoceptor 6 expressed in human 1321N1 cells assessed as increase in intracellular calcium concentration by spectrofluorimetry. Format: functional, cell-based. Particulars: read-out: EC50. Summed up:
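1321N1 astrocytoma cells lacking endogenous P2Y receptors, stably transfected with turkey P2Y1, human P2Y2, human P2Y4 or rat P2Y6, grown in DMEM with 5% FBS, penicillin/streptomycin and 500 µg/mL G-418. Fura-2-loaded cell suspensions were exposed at 37 °C in 10 mM Hepes-buffered saline, pH 7.4, with 1 mM CaCl2 and 1 mM MgCl2. Peak [Ca2+]i rise by dual-excitation spectrofluorometry across concentrations; EC50 from curve fits; three experiments on separate days per subtype.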

Data set [4] concerns the target T1, P2Y purinoceptor 2 (Homo sapiens, UniProt P41231). Kind of data set: Agonist activity at human P2Y purinoceptor 2 expressed in human 1321N1 cells assessed as increase in intracellular calcium concentration by spectrofluorimetry. Format: functional, cell-based.
The target of data set [5] is P2Y purinoceptor 6 (Rattus norvegicus) (UniProt Q63371). The data set is described as follows: Antagonist activity at rat P2Y purinoceptor 6 expressed in human 1321N1 cells assessed as inhibition of UDP-induced increase in intracellular calcium concentration by spectrofluorimetry. Format: functional, cell-based. Summed up: (§1)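 Fura-2-loaded 1321N1 transfectants (turkey P2Y1, human P2Y2/P2Y4, rat P2Y6) in Hepes-buffered saline, pH 7.4, at 37 °C. Analogues were tested against equimolar reference agonist: 2-MeS-ADP for P2Y1, UTP for P2Y2/4, UDP for P2Y6. Blockade of the [Ca2+]i rise was followed by dual-excitation spectrofluorometry.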

Data set [6] concerns the target T2, P2Y purinoceptor 4 (Homo sapiens, UniProt P51582). Kind of data set: Antagonist activity at human P2Y purinoceptor 4 expressed in human 1321N1 cells assessed as inhibition of UTP-induced increase in intracellular calcium concentration by spectrofluorimetry. Format: functional, cell-based. Summed up:
as §1

The target of data set [7] is P2Y purinoceptor 1 (Meleagris gallopavo) (UniProt P49652). Kind of data set: Antagonist activity at turkey P2Y purinoceptor 1 expressed in human 1321N1 cells assessed as inhibition of 2-Sme-ADP-induced increase in intracellular calcium concentration by spectrofluorimetry. Format: functional, cell-based. In short, it runs like this:
as §1

The target of data set [8] is T1, P2Y purinoceptor 2. Kind of data set: Antagonist activity at human P2Y purinoceptor 2 expressed in human 1321N1 cells assessed as inhibition of UTP-induced increase in intracellular calcium concentration by spectrofluorimetry. Format: functional, cell-based. Summed up: as §1
In data set [9] the target is T2, P2Y purinoceptor 4. Kind of data set: Agonist activity at human P2Y purinoceptor 4 expressed in human 1321N1 cells assessed as increase in intracellular calcium concentration by spectrofluorimetry. Format: functional, cell-based. Particulars: read-out: EC50. Summed up: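 1321N1 astrocytoma cells (no endogenous P2Y receptors) stably expressing hP2Y4, grown in DMEM with 5% FBS, penicillin/streptomycin and 500 μg/mL G-418. Fura-2-loaded cell suspensions; compounds applied at various concentrations, 37 °C, 10 mM Hepes-buffered saline pH 7.4 with 1 mM CaCl2/MgCl2. Peak [Ca2+]i rise by dual-excitation fluorometry gives EC50; UTP reference agonist; three experiments on separate days.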

The source made the active and inactive calls. The rule behind the calls is not given here.

Sequence of P2Y purinoceptor 6 (Rattus norvegicus) (Q63371 whole entry): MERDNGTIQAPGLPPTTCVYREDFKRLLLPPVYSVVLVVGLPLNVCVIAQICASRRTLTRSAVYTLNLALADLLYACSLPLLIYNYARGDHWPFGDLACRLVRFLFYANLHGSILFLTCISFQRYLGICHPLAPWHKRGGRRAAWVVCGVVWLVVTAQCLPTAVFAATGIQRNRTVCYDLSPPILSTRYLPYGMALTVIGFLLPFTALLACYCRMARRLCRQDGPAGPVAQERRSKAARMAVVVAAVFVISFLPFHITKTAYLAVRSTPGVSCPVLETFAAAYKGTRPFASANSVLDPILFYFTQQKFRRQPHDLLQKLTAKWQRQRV
Sequence of P2Y purinoceptor 6 (Q63371 whole entry): as above
T2 sequence (P51582 whole entry): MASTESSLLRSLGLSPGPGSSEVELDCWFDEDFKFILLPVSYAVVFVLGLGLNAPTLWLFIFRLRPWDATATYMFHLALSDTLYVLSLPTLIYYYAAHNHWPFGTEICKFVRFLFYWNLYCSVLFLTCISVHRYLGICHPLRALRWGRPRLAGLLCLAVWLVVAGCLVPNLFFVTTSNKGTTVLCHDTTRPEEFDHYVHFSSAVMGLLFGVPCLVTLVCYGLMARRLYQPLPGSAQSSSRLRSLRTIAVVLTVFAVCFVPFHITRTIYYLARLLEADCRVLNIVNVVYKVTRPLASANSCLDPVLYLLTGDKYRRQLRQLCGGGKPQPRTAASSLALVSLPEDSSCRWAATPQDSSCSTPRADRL
Sequence of P2Y purinoceptor 1 (P49652 whole entry): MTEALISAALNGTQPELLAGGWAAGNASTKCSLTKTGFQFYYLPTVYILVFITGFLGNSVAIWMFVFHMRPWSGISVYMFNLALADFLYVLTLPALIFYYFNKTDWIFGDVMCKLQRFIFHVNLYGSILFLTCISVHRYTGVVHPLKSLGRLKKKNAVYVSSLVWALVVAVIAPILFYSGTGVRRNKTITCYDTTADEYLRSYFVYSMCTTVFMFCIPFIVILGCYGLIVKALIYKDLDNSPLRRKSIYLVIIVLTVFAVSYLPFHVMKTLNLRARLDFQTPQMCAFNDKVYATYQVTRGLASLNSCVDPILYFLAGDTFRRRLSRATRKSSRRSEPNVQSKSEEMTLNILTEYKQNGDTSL
Sequence of P2Y purinoceptor 1 (Meleagris gallopavo) (P49652 whole entry): as above
T1 sequence (P41231 whole entry): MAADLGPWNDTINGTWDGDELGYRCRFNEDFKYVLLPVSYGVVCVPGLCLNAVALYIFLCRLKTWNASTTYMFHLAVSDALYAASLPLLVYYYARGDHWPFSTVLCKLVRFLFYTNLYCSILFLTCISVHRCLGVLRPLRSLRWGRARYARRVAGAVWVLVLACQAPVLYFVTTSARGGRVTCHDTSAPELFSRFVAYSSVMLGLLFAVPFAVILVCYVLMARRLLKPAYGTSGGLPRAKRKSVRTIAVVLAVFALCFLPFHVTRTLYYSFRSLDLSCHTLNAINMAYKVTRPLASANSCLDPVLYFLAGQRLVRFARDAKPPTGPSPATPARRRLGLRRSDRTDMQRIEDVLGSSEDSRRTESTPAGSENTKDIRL

`Nc1ncnc2c1ncn2[C@@H]1O[C@H](COP(=O)(O)OP(=O)(O)OP(=O)(O)OP(=O)(O)OP(=O)(O)OC[C@H]2O[C@@H](n3cnc4c(N)ncnc43)[C@H](O)[C@@H]2O)[C@@H](O)[C@H]1O`: the Stability result in [1] is on record as “Unstable”.

What is called EC50 is the concentration at which the effect is half-maximal. As for `BP(=O)(OP(=O)(O)OC[C@H]1O[C@@H](n2cnc3c(N)ncnc32)[C@H](O)[C@@H]1O)OP(=O)(O)OP(=O)(O)OC[C@H]1O[C@@H](n2cnc3c(N)ncnc32)[C@H](O)[C@@H]1O.CCCCN(CCCC)CCCC.CCCCN(CCCC)CCCC.CCCCN(CCCC)CCCC.CCCCN(CCCC)CCCC` (stereo in doubt; 6B), the Drug degradation in data set [1] turned out to be 2.1%. Moreover, the EC50 in data set [2] (read-out: EC50) was determined as 4.3 µM.

For the compound `BP(=O)(OP(=O)(O)OC[C@H]1O[C@@H](n2ccc(=O)[nH]c2=O)[C@H](O)[C@@H]1O)OP(=O)(O)OP(=O)(O)OC[C@H]1O[C@@H](n2ccc(=O)[nH]c2=O)[C@H](O)[C@@H]1O.CCCCN(CCCC)CCCC.CCCCN(CCCC)CCCC.CCCCN(CCCC)CCCC.CCCCN(CCCC)CCCC` (stereo in doubt; 7B), the EC50 in data set [3] is 0.98 µM; in [4] (1321-n1) it was “Not Active”. Further, the Drug degradation in data set [1] was determined as 3.5%.

For the compound `BP(=O)(OP(=O)(O)OC[C@H]1O[C@@H](n2cnc3c(N)ncnc32)[C@H](O)[C@@H]1O)OP(=O)(O)OP(=O)(O)OC[C@H]1O[C@@H](n2ccc(=O)[nH]c2=O)[C@H](O)[C@@H]1O.CCCCN(CCCC)CCCC.CCCCN(CCCC)CCCC.CCCCN(CCCC)CCCC.CCCCN(CCCC)CCCC` (stereo in doubt; 8B) [listing 1 of 2 here], the EC50 in data set [3] worked out at 1.92 µM; in data set [2] (read-out: EC50), 6.9 µM; in data set [4] (read-out: EC50), 64.2 µM. In [1], the Drug degradation is 2.1%.

With `BP(=O)(OP(=O)(O)OC[C@H]1O[C@@H](n2cnc3c(N)ncnc32)[C@H](O)[C@@H]1O)OP(=O)(O)OP(=O)(O)OC[C@H]1O[C@@H](n2ccc(=O)[nH]c2=O)[C@H](O)[C@@H]1O.CCCCN(CCCC)CCCC.CCCCN(CCCC)CCCC.CCCCN(CCCC)CCCC.CCCCN(CCCC)CCCC` (stereo in doubt; 8B) [listing 2 of 2 here], the outcome in data set [5], in data set [6], in data set [7] and in [8] was inactive.

As to `BP(=O)(OP(=O)(O)OC[C@H]1O[C@@H](n2ccc(=O)[nH]c2=O)[C@H](O)[C@@H]1O)OP(=O)(O)OP(=O)(O)OC[C@H]1O[C@@H](n2cnc3c(N)ncnc32)[C@H](O)[C@@H]1O.CCCCN(CCCC)CCCC.CCCCN(CCCC)CCCC.CCCCN(CCCC)CCCC.CCCCN(CCCC)CCCC` (stereo in doubt; 9B) [listing 1 of 2 here], the half-maximal effective concentration (EC50) in data set [3] was 11.7 µM; in [2] (read-out: EC50), 0.81 µM; in [4] (1321-n1), “Not Active”. Also, the Drug degradation in data set [1] is listed as 3.3%.

`BP(=O)(OP(=O)(O)OC[C@H]1O[C@@H](n2ccc(=O)[nH]c2=O)[C@H](O)[C@@H]1O)OP(=O)(O)OP(=O)(O)OC[C@H]1O[C@@H](n2cnc3c(N)ncnc32)[C@H](O)[C@@H]1O.CCCCN(CCCC)CCCC.CCCCN(CCCC)CCCC.CCCCN(CCCC)CCCC.CCCCN(CCCC)CCCC` (stereo in doubt; 9B) [listing 2 of 2 here]: the outcome in data set [5], in data set [6], in [7] and in data set [8] was inactive.

For `BP(=O)(OC[C@H]1O[C@@H](n2cnc3c(N)ncnc32)[C@H](O)[C@@H]1O)OP(=O)(O)OP(=O)(O)OC[C@H]1O[C@@H](n2cnc3c(N)ncnc32)[C@H](O)[C@@H]1O.CCCCN(CCCC)CCCC.CCCCN(CCCC)CCCC.CCCCN(CCCC)CCCC` (stereo in doubt; 10A), the outcome in data set [5], in [6], in [7] and in [8] was inactive.

For `BP(=O)(OC[C@H]1O[C@@H](n2cnc3c(N)ncnc32)[C@H](O)[C@@H]1O)OP(=O)(O)OP(=O)(O)OC[C@H]1O[C@@H](n2cnc3c(N)ncnc32)[C@H](O)[C@@H]1O.CCCCN(CCCC)CCCC.CCCCN(CCCC)CCCC.CCCCN(CCCC)CCCC` (stereo in doubt; 10B) [listing 1 of 2 here], in data set [1], the Drug degradation turned out to be 4.4%. Also, the EC50 in data set [2] (read-out: EC50) stood at 0.8 µM.

In the case of `BP(=O)(OC[C@H]1O[C@@H](n2cnc3c(N)ncnc32)[C@H](O)[C@@H]1O)OP(=O)(O)OP(=O)(O)OC[C@H]1O[C@@H](n2cnc3c(N)ncnc32)[C@H](O)[C@@H]1O.CCCCN(CCCC)CCCC.CCCCN(CCCC)CCCC.CCCCN(CCCC)CCCC` (stereo in doubt; 10B) [listing 2 of 2 here], the outcome in [5], in [6], in data set [7] and in data set [8] was inactive.

As to `BP(=O)(OC[C@H]1O[C@@H](n2ccc(=O)[nH]c2=O)[C@H](O)[C@@H]1O)OP(=O)(O)OP(=O)(O)OC[C@H]1O[C@@H](n2ccc(=O)[nH]c2=O)[C@H](O)[C@@H]1O.CCCCN(CCCC)CCCC.CCCCN(CCCC)CCCC.CCCCN(CCCC)CCCC` (stereo in doubt; 11A), the outcome in [5], in data set [6], in data set [7] and in data set [8] was inactive.

Turning to `BP(=O)(OC[C@H]1O[C@@H](n2ccc(=O)[nH]c2=O)[C@H](O)[C@@H]1O)OP(=O)(O)OP(=O)(O)OC[C@H]1O[C@@H](n2ccc(=O)[nH]c2=O)[C@H](O)[C@@H]1O.CCCCN(CCCC)CCCC.CCCCN(CCCC)CCCC.CCCCN(CCCC)CCCC` (stereo in doubt; 11B), the EC50 in data set [3] was 0.3 µM. Also, the Drug degradation in data set [1] was found to be 6%.

On to `BP(=O)(OC[C@H]1O[C@@H](n2cnc3c(N)ncnc32)[C@H](O)[C@@H]1O)OP(=O)(O)OP(=O)(O)OP(=O)(O)OC[C@H]1O[C@@H](n2cnc3c(N)ncnc32)[C@H](O)[C@@H]1O.CCCCN(CCCC)CCCC.CCCCN(CCCC)CCCC.CCCCN(CCCC)CCCC.CCCCN(CCCC)CCCC` (stereo in doubt; 12A), for which the result in data set [5], in [6], in data set [7] and in data set [8] was inactive.

As for `BP(=O)(OC[C@H]1O[C@@H](n2cnc3c(N)ncnc32)[C@H](O)[C@@H]1O)OP(=O)(O)OP(=O)(O)OP(=O)(O)OC[C@H]1O[C@@H](n2cnc3c(N)ncnc32)[C@H](O)[C@@H]1O.CCCCN(CCCC)CCCC.CCCCN(CCCC)CCCC.CCCCN(CCCC)CCCC.CCCCN(CCCC)CCCC` (stereo in doubt; 12B) [listing 1 of 2 here], in data set [1], the Drug degradation worked out at 17%. The EC50 is 6.9 µM in data set [2] (read-out: EC50) and 64.2 µM in data set [4] (read-out: EC50).

For `BP(=O)(OC[C@H]1O[C@@H](n2cnc3c(N)ncnc32)[C@H](O)[C@@H]1O)OP(=O)(O)OP(=O)(O)OP(=O)(O)OC[C@H]1O[C@@H](n2cnc3c(N)ncnc32)[C@H](O)[C@@H]1O.CCCCN(CCCC)CCCC.CCCCN(CCCC)CCCC.CCCCN(CCCC)CCCC.CCCCN(CCCC)CCCC` (stereo in doubt; 12B) [listing 2 of 2 here], the outcome in [5], in data set [6], in data set [7] and in data set [8] was inactive.

With `BP(=O)(OC[C@H]1O[C@@H](n2ccc(=O)[nH]c2=O)[C@H](O)[C@@H]1O)OP(=O)(O)OP(=O)(O)OP(=O)(O)OC[C@H]1O[C@@H](n2ccc(=O)[nH]c2=O)[C@H](O)[C@@H]1O.CCCCN(CCCC)CCCC.CCCCN(CCCC)CCCC.CCCCN(CCCC)CCCC.CCCCN(CCCC)CCCC` (stereo in doubt; 13A), the EC50 was 9.4 µM in data set [9], 36.1 µM in data set [3] and “Not Active” in data set [2] (1321-n1). Further, in data set [1], the Drug degradation came out at 3.5%.

With `BP(=O)(OC[C@H]1O[C@@H](n2ccc(=O)[nH]c2=O)[C@H](O)[C@@H]1O)OP(=O)(O)OP(=O)(O)OP(=O)(O)OC[C@H]1O[C@@H](n2ccc(=O)[nH]c2=O)[C@H](O)[C@@H]1O.CCCCN(CCCC)CCCC.CCCCN(CCCC)CCCC.CCCCN(CCCC)CCCC.CCCCN(CCCC)CCCC` (stereo in doubt; 13B), the values for the EC50 in [9], in [3] and in [4] (read-out: EC50) were 16.8 µM, 3.9 µM and 24.6 µM, respectively. In data set [1], the Drug degradation is 11.3%.
